Key:
[1] = target: T1, Adrenergic receptor alpha-1 (Rattus norvegicus, UniProt P15823+P23944+P43140); assay: The concentration required to inhibit [3H]prazosin binding to Alpha-1 adrenergic receptor in rat brain membranes was measured (in vitro); type: cell membranes
T1 sequence (P15823 whole entry): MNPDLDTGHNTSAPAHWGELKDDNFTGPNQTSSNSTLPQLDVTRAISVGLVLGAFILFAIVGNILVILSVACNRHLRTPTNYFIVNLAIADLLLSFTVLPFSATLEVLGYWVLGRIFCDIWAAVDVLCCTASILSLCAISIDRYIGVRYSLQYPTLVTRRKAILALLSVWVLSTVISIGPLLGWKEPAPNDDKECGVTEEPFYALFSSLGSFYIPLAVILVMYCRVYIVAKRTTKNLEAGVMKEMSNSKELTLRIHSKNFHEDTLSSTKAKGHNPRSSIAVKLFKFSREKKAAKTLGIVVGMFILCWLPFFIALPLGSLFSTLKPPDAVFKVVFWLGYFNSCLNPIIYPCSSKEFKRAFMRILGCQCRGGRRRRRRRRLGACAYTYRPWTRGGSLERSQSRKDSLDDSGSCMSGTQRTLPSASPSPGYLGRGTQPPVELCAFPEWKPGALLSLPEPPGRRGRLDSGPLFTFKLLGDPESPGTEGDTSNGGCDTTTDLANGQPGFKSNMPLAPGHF
T1 sequence (P23944 whole entry): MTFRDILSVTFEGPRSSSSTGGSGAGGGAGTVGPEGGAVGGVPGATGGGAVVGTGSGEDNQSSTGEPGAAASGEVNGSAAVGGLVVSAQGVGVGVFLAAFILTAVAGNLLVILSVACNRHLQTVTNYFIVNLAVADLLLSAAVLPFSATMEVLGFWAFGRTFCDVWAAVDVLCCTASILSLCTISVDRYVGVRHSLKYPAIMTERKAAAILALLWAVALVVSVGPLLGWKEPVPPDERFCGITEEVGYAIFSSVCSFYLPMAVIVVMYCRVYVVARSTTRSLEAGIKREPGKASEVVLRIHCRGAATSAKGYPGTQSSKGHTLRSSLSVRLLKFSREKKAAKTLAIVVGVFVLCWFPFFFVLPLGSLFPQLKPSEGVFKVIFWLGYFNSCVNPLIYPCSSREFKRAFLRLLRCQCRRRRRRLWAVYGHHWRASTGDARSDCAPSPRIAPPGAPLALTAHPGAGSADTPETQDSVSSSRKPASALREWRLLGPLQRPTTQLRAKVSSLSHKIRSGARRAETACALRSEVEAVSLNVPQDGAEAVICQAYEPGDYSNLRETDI
T1 sequence (P43140 whole entry): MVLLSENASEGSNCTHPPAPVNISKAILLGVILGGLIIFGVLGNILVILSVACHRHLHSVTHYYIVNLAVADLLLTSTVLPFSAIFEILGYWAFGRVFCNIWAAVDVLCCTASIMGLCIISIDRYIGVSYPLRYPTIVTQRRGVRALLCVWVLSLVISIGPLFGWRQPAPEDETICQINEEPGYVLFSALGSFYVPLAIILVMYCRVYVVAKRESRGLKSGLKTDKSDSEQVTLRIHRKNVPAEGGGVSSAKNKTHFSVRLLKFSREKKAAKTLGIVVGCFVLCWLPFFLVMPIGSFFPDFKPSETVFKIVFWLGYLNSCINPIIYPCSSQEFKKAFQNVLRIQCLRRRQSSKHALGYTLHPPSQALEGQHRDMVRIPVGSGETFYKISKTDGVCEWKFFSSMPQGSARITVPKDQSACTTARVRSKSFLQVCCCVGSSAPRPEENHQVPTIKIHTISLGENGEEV

D(2) dopamine receptor [2] = target: T2, D(2) dopamine receptor (Rattus norvegicus, UniProt P61169); assay: The concentration required to inhibit [3H]spiperone binding to dopamine receptor D2 in rat brain membranes (in vitro); type: cell membranes
T2 sequence (P61169 whole entry): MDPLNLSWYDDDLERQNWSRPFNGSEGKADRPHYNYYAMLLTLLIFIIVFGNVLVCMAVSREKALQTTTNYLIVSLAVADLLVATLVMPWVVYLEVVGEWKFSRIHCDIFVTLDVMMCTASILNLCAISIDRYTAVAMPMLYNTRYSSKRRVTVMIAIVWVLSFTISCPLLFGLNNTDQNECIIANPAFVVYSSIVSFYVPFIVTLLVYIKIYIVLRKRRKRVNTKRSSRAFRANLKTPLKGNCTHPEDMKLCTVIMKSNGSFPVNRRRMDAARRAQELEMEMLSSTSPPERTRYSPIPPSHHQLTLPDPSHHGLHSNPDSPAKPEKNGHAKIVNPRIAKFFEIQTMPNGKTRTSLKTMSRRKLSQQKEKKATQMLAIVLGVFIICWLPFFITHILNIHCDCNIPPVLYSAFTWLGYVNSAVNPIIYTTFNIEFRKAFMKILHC
Outline: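 Rat striatal membranes (0.05 mg/mL protein) in Tris-HCl with BSA 2 mg/mL, NaCl, cinanserin 10⁻⁶ M and compound. [3H]spiperone (final 0.05 nM) added after 5 min, incubation continued 40 min. Nonspecific binding from 10⁻⁶ M sulpiride. Filtration and scintillation counting.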

[3] = target: Serotonin 2 (5-HT2) receptor (Rattus norvegicus, UniProt P30994+P08909+P14842); assay: The concentration required to inhibit [3H]ketanserin binding to 5-hydroxytryptamine 2 receptor in rat brain membranes (in vitro); type: cell membranes
Outline: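 Male Sprague-Dawley rat cortical membranes (0.15 mg/mL protein) in Tris-HCl pH 7.6 with BSA 2 mg/mL. Incubated 15 min at 37 °C with compound and [3H]ketanserin (final 0.4 nM). Nonspecific binding from 10⁻⁶ M methysergide. Filtration and scintillation counting. IC50 by nonlinear regression; mean of at least 2 runs, 6 concentrations in triplicate.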

Rattus norvegicus [4] = assay: The concentration required to induce head twich for 1 hours in rats when given po (in vivo); type: functional
Outline: (§1)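 Rats, 6 per dose, dosed sc or po, then given mescaline 20 mg/kg iv 1 h later (6 or 16 h later for duration of action). Head twitches counted for 15 min from injection. Fewer than 3 twitches counted as antagonism.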

Rattus norvegicus [5] = assay: The concentration required to induce head twich for 6 hours in rats when given po (in vivo); type: functional; outline: as §1
Mus musculus [6] = assay: The concentration required to induce head twich in mice when given sc (in vivo); type: functional
Outline: (§2)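 Mice, 6 per dose, dosed sc 60 min or po 90 min before mescaline 50 mg/kg ip. Observed for 2 min starting 15 min after mescaline; head twitches scored as all-or-none.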

Rattus norvegicus [7] = assay: The concentration required to induce head twich for 1 hours in rats when given sc (in vivo); type: functional; outline: as §1
Histamine H1 receptor = Histamine H1 receptor (Cavia porcellus, UniProt P31389); assay: Binding constant against histamine H1 receptor (in vitro)
Histamine H1 receptor, sequence (P31389 whole entry): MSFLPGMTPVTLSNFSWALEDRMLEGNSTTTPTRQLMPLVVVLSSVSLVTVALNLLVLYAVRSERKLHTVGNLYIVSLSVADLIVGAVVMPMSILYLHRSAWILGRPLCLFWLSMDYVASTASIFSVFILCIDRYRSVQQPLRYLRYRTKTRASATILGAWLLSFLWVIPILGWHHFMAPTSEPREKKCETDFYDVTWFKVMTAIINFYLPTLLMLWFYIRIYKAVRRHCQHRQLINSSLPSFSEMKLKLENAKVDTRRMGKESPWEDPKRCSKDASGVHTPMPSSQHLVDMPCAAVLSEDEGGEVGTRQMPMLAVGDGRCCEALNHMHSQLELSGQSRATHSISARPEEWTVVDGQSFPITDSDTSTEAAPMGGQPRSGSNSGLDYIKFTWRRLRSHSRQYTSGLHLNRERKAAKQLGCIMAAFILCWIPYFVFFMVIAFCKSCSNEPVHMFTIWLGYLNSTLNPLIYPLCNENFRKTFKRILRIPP
Outline: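 Male guinea pig cerebellar membranes (0.35 mg/mL protein) in 50 mM sodium phosphate pH 7.5. Incubated 30 min at 25 °C with compound and [3H]mepyramine (final 0.7 nM). Nonspecific binding from 10⁻⁶ M promethazine. Filtration through glass-fibre filters and liquid scintillation counting.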

Rattus norvegicus [8] = assay: The concentration required to induce head twich for 16 hours in rats when given po (in vivo); type: functional; outline: as §1
[9] = target: T1, Adrenergic receptor alpha-1; assay: Binding constant against Alpha-1 adrenergic receptor (in vitro); type: protein assay
Outline: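 Male Sprague-Dawley rat cerebrocortical membranes (0.15 mg/mL protein) in Tris-HCl pH 7.6 with BSA 2 mg/mL. Incubated 40 min at 25 °C with compound and [3H]prazosin (final 0.065 nM). Nonspecific binding from 10⁻⁶ M phentolamine. Filtration and scintillation counting. IC50 values are the mean of at least 2 runs, each with 6 concentrations in triplicate.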

Rattus norvegicus [10] = assay: The concentration required to induce head twich for 16 hours in rats when given sc (in vivo); type: functional; outline: as §1
Rattus norvegicus [11] = assay: The concentration required to induce head twich for 6 hours in rats when given sc (in vivo); type: functional; outline: as §1
D(2) dopamine receptor [12] = target: T2, D(2) dopamine receptor; assay: Binding constant against dopamine receptor D2 (in vitro)
Outline: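 Rat striatal membranes (0.05 mg protein/mL, Tris-HCl with 2 mg/mL BSA, NaCl, 10^-6 M cinanserin) preincubated 5 min with test compound. [3H]spiperone (final 0.05 nM) then added for a further 40 min. Nonspecific binding defined with 10^-6 M sulpiride. Read-out by filtration and scintillation counting.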

Mus musculus [13] = assay: The concentration required to induce head twich in mice when given po (in vivo); type: functional; outline: as §2

Row | Compound | IC50 [1] [nM] | IC50 (D(2) dopamine receptor [2]) [nM] | IC50 [3] [nM] | further results
1 | O=S1(=O)c2cccc3cccc(c23)N1CCN1CC=C(c2ccccc2)CC1 | 98 | > 100 | 6.3 | 
2 | CS(=O)(=O)N(CCCN1CC=C(c2ccccc2)CC1)c1cccc2ccccc12 | 75 | 275 | 5.1 | 
3 | O=S(=O)(c1ccccc1)N(CCCN1CC=C(c2ccccc2)CC1)c1ccccc1 | 35 | 80 | 10 | 
4 | O=[N+]([O-])c1ccc(N2CCN(CCCN3c4cccc5cccc(c45)S3(=O)=O)CC2)cc1 | > 1000 | > 1000 | 25 | 
5 | O=S1(=O)c2ccccc2-c2ccccc2N1CCCN1CC=C(c2ccccc2)CC1 | 10 | 110 | 10 | 
6 | O=S1(=O)c2cccc3cccc(c23)N1CCCN1CCC(n2c(O)nc3ccccc32)CC1 | < 10 | 46 | 7 | 
7 | O=S1(=O)c2cccc3cccc(c23)N1CCCCN1CC=C(c2ccccc2)CC1 | 7.8 | 55 | 2.1 | 

The next lines start with results.

Row | IC50 [1] [nM] | IC50 (D(2) dopamine receptor [2]) [nM] | IC50 [3] [nM] | Compound | further results
8 | 144 | 990 | 2.3 | O=S1(=O)c2cccc3cccc(c23)N1CCCN1CCN(c2noc3ccccc23)CC1 | 
9 | 688 | > 1000 | 18 | O=S1(=O)c2cccc3cccc(c23)N1CCCN1CCN(c2cccc(F)c2)CC1 | 
10 | 27 | 385 | 0.2 | O=S1(=O)c2cccc3cccc(c23)N1CCCN1CCC(c2ccccc2)CC1 | 
11 | > 1000 | > 1000 | 540 | O=S1(=O)c2cccc3cccc(c23)N1CCCN1CCN(c2nc3ccccc3s2)CC1 | 
12 | 75 | 473 | 0.4 | O=S1(=O)c2cccc3cccc(c23)N1CCCN1CCN(c2nsc3ccccc23)CC1 | 
13 | 700 | > 1000 | 4 | Cc1ccc(N2CCN(CCCN3c4cccc5cccc(c45)S3(=O)=O)CC2)cc1 | 
14 | 37 | 23 |  | Cc1nc2sccn2c(=O)c1CCN1CCC(=C(c2ccc(F)cc2)c2ccc(F)cc2)CC1 [RITANSERIN] | ED50 (Rattus norvegicus [4]): 2.55 mg/kg; ED50 (Rattus norvegicus [5]): 1.54 mg/kg; ED50 (Mus musculus [6]): 0.29 mg/kg; ED50 (Rattus norvegicus [7]): 0.38 mg/kg; Ki (Histamine H1 receptor): 6 nM; ED50 (Rattus norvegicus [8]): 18.4 mg/kg; Ki [9]: 29 nM; ED50 (Rattus norvegicus [10]): > 5 mg/kg; ED50 (Rattus norvegicus [11]): 0.55 mg/kg; Ki (D(2) dopamine receptor [12]): 22 nM; ED50 (Mus musculus [13]): 0.09 mg/kg
15 | 7.9 | 41 | 0.1 | O=C(c1ccc(F)cc1)C1CCN(CCCN2c3cccc4cccc(c34)S2(=O)=O)CC1 | 
